Measurements as given in ChEMBL document CHEMBL3745678, “Novel β-Carboline/Hydroxamic Acid Hybrids Targeting Both Histone Deacetylase and DNA Display High Anticancer Activity via Regulation of the p53 Signaling Pathway” (J Med Chem, 2015).
The source made the active and inactive calls. The rule behind the calls is not given here.

Columns and labels:
[1] = Acute toxicity in ICR mouse assessed as survival rate at 468.8 mg/kg, ip measured on day 14; format: organism-based; conditions: in vivo
Summary of the method: (§1)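 Female ICR mice, single intraperitoneal injection at 585.9, 468.8, […], 300 or 240 mg/kg, or vehicle control, n = 10 per group. Deaths counted at 1 h, 4 h, daily on days 1-4 and over days 5-14. Eating, drinking, body weight and activity observed for 14 days, with survival (%) taken on day 14. LD50 calculated from mortality.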

Mus musculus [2] = assay: Acute toxicity in ICR mouse assessed as body weight change at 240 mg/kg, ip measured for 14 days; format: organism-based; conditions: in vivo, 336 h; summary of the method: as §1
Mus musculus [3] = assay: Toxicity in BALB/c mouse xenografted with human HCT116 cells assessed as body weight change at 45 mg/kg, ip measured twice per week over 22 days; format: organism-based, HCT-116; conditions: in vivo, 528 h
Mus musculus [4] = assay: Toxicity in BALB/c mouse xenografted with human HCT116 cells assessed as body weight change at 90 mg/kg, ip measured twice per week over 22 days; format: organism-based, HCT-116; conditions: in vivo, 528 h
Histone deacetylase 1 = Histone deacetylase 1 (Homo sapiens, UniProt Q13547); assay: Potency index, ratio of IC50 for SAHA to IC50 for test compound for inhibition of human recombinant HDAC1 using Boc-Lys (Ac)-AMC as substrate after 60 mins by fluorometric analysis
Summary of the method: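 Recombinant human HDAC1 and HDAC8 incubated with compound dilutions plus Boc-Lys(Ac)-AMC at 37 °C for 60 min, then developer for 30 min. Fluorescence read at ex 355/em 460 nm; activity as % of control and IC50 calculated. Ratios formed from these IC50s; three independent experiments.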

Mus musculus [5] = assay: Toxicity in BALB/c mouse xenografted with human HCT116 cells assessed as body weight change at 90 mg/kg, po measured twice per week over 22 days; format: organism-based, HCT-116; conditions: in vivo, 528 h
HCT-116 [6] = assay: Antitumor activity against human HCT116 cells xenografted in BALB/c mouse assessed as tumor growth inhibition at 45 and 90 mg/kg, ip measured twice per week over 22 days; format: functional, organism-based
Mus musculus [7] = assay: Acute toxicity in ICR mouse assessed as death at 240 to 585.9 mg/kg, ip measured after 1 hr; format: organism-based; conditions: in vivo; summary of the method: as §1
[8] = target: T1, Histone deacetylase (Homo sapiens) (UniProt Q13547+O15379+Q9UBN7+Q92769+Q9UQL6+Q8WUI4+Q9BY41+Q96DB2+P56524+Q9UKV0+Q969S8); assay: Potency index, ratio of SAHA IC50 to compound IC50 for HDAC in human HeLa cell nuclear extract; format: cell-based
Summary of the method: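 HDAC source was HeLa nuclear extract. Incubated with compound dilutions and Boc-Lys(Ac)-AMC substrate for 60 min at 37 °C, then lysine developer added for 30 min. Fluorescence read at ex 355/em 460 nm, activity expressed as % of control and IC50 fitted. Index = SAHA IC50 ÷ compound IC50.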

[9] = target: T1, Histone deacetylase (Homo sapiens); assay: Inhibition of HDAC in human HCT116 cells assessed as increase in acetyl-alpha-tubulin expression after 48 hrs by immunoblotting analysis; format: cell-based; conditions: HCT-116
Summary of the method: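 HCT116 cells treated 48 h with compound, SAHA or vehicle. Lysates probed by immunoblot for acetyl-histone H3 and acetyl-α-tubulin, with β-actin as loading control. Relative levels by densitometric scanning; means ± SD of three experiments.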

[10] = Cytotoxicity against rat IEC-18 cells assessed as survival at 5 uM after 48 hrs by MTT assay; format: cell-based; conditions: iec-18, 48 h
Summary of the method: (§2)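 HCT116 and rat IEC-18 cells incubated 48 h over a 0–5 µM range. Viability measured by MTT and expressed as % of control. GI50 taken from the inhibition curves; three independent experiments.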

HCT-116 [11] = assay: Selectivity index, ratio of GI50 for rat IEC-18 cells to GI50 for human HCT116 cells; format: functional; summary of the method: as §2
HCT-116 [12] = assay: Induction of apoptosis in human HCT116 cells at 0.1 uM after 48 hrs by annexin V-FITC/propidium iodide staining-based flow cytometric analysis; format: functional
Summary of the method: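 HCT116 cells cultured overnight, then exposed in triplicate for 48 h to 0.1, 1.0 or 5.0 µM, SAHA 5.0 µM or vehicle. Stained with FITC-Annexin V/PI for 15 min at room temperature.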

HCT-116 [13] = assay: Induction of PARP cleavage in human HCT116 cells at 1 to 5 uM after 48 hrs by western blot analysis; format: functional, cell-based
Summary of the method: (§3)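 HCT116 cells treated 48 h with or without compound. Western blots probed for Bax, Bcl-2, cleaved caspase-3 and PARP. Band intensities relative to β-actin by densitometry; means ± SD from three separate experiments.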

HCT-116 [14] = assay: Induction of caspase-3 cleavage in human HCT116 cells at 1 to 5 uM after 48 hrs by western blot analysis; format: functional, cell-based; summary of the method: as §3
Histone deacetylase 8 = target: T2, Histone deacetylase 8 (Homo sapiens, UniProt Q9BY41); assay: Inhibition of recombinant human HDAC8 using Boc-Lys (Ac)-AMC as substrate after 60 mins by fluorometric analysis
T2 sequence (Q9BY41 whole entry): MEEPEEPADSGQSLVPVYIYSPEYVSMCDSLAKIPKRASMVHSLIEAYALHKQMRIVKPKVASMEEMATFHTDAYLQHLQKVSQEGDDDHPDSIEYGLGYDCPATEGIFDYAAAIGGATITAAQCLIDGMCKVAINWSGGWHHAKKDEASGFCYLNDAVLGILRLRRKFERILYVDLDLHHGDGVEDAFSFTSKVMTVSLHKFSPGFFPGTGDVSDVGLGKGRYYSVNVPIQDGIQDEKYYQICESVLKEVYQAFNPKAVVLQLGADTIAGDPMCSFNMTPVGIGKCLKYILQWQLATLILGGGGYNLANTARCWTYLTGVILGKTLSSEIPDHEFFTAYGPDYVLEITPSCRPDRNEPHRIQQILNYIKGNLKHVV

Chain of Histone deacetylase 1 (Q13547 whole entry): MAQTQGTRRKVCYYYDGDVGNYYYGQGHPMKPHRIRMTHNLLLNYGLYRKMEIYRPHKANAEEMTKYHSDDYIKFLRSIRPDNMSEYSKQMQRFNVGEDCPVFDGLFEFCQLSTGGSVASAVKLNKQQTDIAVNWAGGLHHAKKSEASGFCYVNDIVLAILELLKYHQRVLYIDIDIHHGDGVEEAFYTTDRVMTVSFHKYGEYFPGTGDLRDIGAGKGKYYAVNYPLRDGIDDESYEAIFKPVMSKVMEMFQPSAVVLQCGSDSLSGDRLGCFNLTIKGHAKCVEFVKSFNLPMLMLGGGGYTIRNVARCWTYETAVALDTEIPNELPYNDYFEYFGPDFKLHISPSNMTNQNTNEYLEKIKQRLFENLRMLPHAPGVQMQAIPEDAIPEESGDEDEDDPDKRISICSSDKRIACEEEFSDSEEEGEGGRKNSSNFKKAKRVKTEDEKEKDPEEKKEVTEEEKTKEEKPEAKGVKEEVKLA

## COc1ccc(-c2nc(NC(=O)NCCCC(=O)NO)cc3c2[nH]c2ccccc23)cc1
[1]
  survival at 14 day: 50%
Mus musculus [2]
  Activity: Non-toxic
Mus musculus [3]
  Activity: Non-toxic
Mus musculus [4]
  Activity: Non-toxic
Histone deacetylase 1
  Ratio IC50: 7
Mus musculus [5]
  Activity: Non-toxic
HCT-116 [6]
  TGI: Active
Mus musculus [7]
  Activity: Non-toxic
[8]
  Ratio IC50: 2
[9]
  inhibition: Dose-dependent effect
[10]
  Activity: Non-toxic
HCT-116 [11]
  RatioGI50: 5
HCT-116 [12]
  Activity: 21.6%
HCT-116 [13]
  Activity: Active
HCT-116 [14]
  Activity: Active
Histone deacetylase 8
  IC50: 160 nM
